Test results published in ChEMBL document CHEMBL1143326, “Single-step high-yield radiosynthesis and evaluation of a sensitive 18F-labeled ligand for imaging brain peripheral benzodiazepine receptors with PET” (J Med Chem, 2009).

Legend:
[1] = Displacement of [3H]PK11195 from monkey PBR receptor; design: species or system Macaca mulatta
Translocator protein [2] = target: Translocator protein (Rattus norvegicus, UniProt P16257); assay: Displacement of [3H]PK11195 from rat PBR receptor
[3] = Distribution coefficient, log D at pH 7.4; type: physicochemical; conditions: octanol/water
Summary of the method: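 Radioligand partitioned between n-octanol and sodium phosphate buffer (0.15 M, pH 7.4); LogD taken as log of the distribution coefficient; n = 6.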

Translocator protein [4] = target: Translocator protein (Homo sapiens, UniProt P30536); assay: Displacement of [3H]PK11195 from human PBR receptor
Chain of Translocator protein (Homo sapiens, UniProt P30536) (P30536 whole entry): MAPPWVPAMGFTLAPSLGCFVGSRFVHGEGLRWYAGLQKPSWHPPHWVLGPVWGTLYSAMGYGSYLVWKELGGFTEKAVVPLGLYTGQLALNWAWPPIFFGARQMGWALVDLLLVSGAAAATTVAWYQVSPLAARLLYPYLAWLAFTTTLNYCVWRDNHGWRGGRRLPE
Summary of the method: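 Competition binding against [3H]PK 11195 in human brain tissue (mitochondrial fraction of brain homogenate). The tissue came from the NIMH Clinical Brain Disorders Branch. Affinity is expressed as Ki.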

[5] = Stability in rat brain assessed as unchanged drug level at 2 uCi upto 60 mins; type: ADME, tissue-based; conditions: read-out: Stability
[6] = Stability in rat plasma at 3.78 ug/kg, iv after 10.9 mins; type: ADME, organism-based; conditions: 0.00378 mg/kg, read-out: Stability
Plasma [7] = assay: Drug level in rat plasma assessed as unchanged drug level at >1.39 Ci/umol, iv after 60 mins; type: ADME, organism-based; conditions: in vivo, 1 h
[8] = Drug level in rat plasma assessed as drug recovery into acetonitrile analytes at >1.39 Ci/umol, iv after 60 mins; type: ADME, organism-based; conditions: read-out: Drug uptake
[9] = Stability in rat brain at 3.78 ug/kg, iv after 95 mins; type: ADME, organism-based; conditions: 0.00378 mg/kg, read-out: Stability
Plasma [10] = assay: Fraction unbound in human plasma; type: ADME, cell-free
Summary of the method: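 Radioligand added to pooled human plasma and ultrafiltered at 5000g through Centrifree units; all filter-unit components counted for radioactivity to give the free fraction; n = 3.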

Brain [11] = assay: Drug level in rhesus monkey brain assessed as standard uptake value in choroid plexus of fourth ventricle at 2.76 to 5.8 mCi, iv; type: ADME, organism-based, Macaca mulatta; conditions: in vivo
Summary of the method: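 Male rhesus monkeys (11–15 kg) anaesthetised with ketamine, then 1.6% isoflurane. Bolus i.v. radioligand (2.76–5.80 mCi; 0.068–0.276 μg/kg) given; PET for up to 300 min, co-registered with T1 MRI. Regional radioactivity expressed as %SUV; n = 4.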

[12] = Stability in rat plasma at 3.78 ug/kg, iv after 7.3 mins; type: ADME, organism-based; conditions: 0.00378 mg/kg, read-out: Stability
Brain [13] = assay: Stability in rat brain assessed as drug recovery into acetonitrile analytes at 3.78 ug/kg, iv; type: ADME, organism-based; conditions: in vivo, 0.00378 mg/kg
[14] = Stability in rat brain assessed as drug recovery at 1.36 Ci/umol, iv after 30 mins; type: ADME, organism-based; conditions: read-out: Stability
Summary of the method: (§1)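 Isoflurane-anaesthetised rat at 37 °C given no-carrier-added radioligand i.v. (mass dose 0.85 μg/kg); sacrifice at 30 min. Plasma and brain homogenate (saline plus acetonitrile) extracted into acetonitrile; supernatants analysed by reverse-phase radio-HPLC (C18, MeOH/H2O/Et3N 75:25:0.1); recovery of radioactivity and parent fraction measured.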

[15] = Drug level in rat urine assessed as drug recovery into acetonitrile analytes at >1.39 Ci/umol, iv after 60 mins; type: ADME, organism-based; conditions: read-out: Drug uptake
[16] = Stability in rhesus monkey plasma assessed as unchanged drug level after 45 mins by HPLC; type: ADME, cell-free, Macaca mulatta; conditions: read-out: Stability
Summary of the method: (§2)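 Radioligand incubated for at least 45 min at room temperature in monkey whole blood or plasma. Sample mixed with acetonitrile and centrifuged; supernatant analysed by reverse-phase radio-HPLC.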

[17] = Stability in rat plasma at 3.78 ug/kg, iv after 94.3 mins; type: ADME, organism-based; conditions: 0.00378 mg/kg, read-out: Stability
[18] = Drug level in rat urine assessed as unchanged drug level at >1.39 Ci/umol, iv after 60 mins; type: ADME, organism-based; conditions: in vivo, 1 h
[19] = Stability in rat plasma assessed as drug recovery at 1.36 Ci/umol, iv after 30 mins; type: ADME, organism-based; conditions: read-out: Stability; summary of the method: as §1
Plasma [20] = assay: Drug distribution in monkey plasma; type: ADME, cell-free, Macaca mulatta; conditions: rhesus monkey
Summary of the method: (§3)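 Radioligand incubated in vitro with monkey whole blood, then centrifuged; radioactivity counted in the plasma and cell fractions; n = 4.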

Plasma [21] = assay: Stability in rat plasma assessed as drug recovery into acetonitrile analytes at 3.78 ug/kg, iv; conditions: 0.00378 mg/kg
[22] = Stability in rhesus monkey whole blood assessed as unchanged drug level after 45 mins by HPLC; type: ADME, tissue-based, Macaca mulatta; conditions: read-out: Stability; summary of the method: as §2
[23] = Drug level in rat brain assessed as unchanged drug level at >1.39 Ci/umol, iv after 60 mins; type: ADME, organism-based; conditions: read-out: Drug uptake
[24] = Stability in sodium phosphate buffer at pH 7.4 after 2 hrs by HPLC; type: physicochemical; conditions: pH 7.4, 2 h
Summary of the method: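 Radioligand held in sodium phosphate buffer (0.15 M, pH 7.4) for 2 h at room temperature; analysed by HPLC.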

Blood [25] = assay: Drug level in monkey blood assessed as drug distribution in cellular compartment; type: ADME, tissue-based, Macaca mulatta; conditions: rhesus monkey; summary of the method: as §3
[26] = Drug level in rat brain assessed as drug recovery into acetonitrile analytes at >1.39 Ci/umol, iv after 60 mins; type: ADME, organism-based; conditions: read-out: Drug uptake
Plasma [27] = assay: Drug level in rat plasma assessed generation of polar radiometabolites as at 74.6 uCi, iv after 30 mins; type: ADME, organism-based; conditions: in vivo, 0.5 h
Blood [28] = assay: Drug level in rat blood assessed as standard uptake value at 74.6 uCi, iv after 30 mins; type: ADME, organism-based; conditions: in vivo, 0.5 h
Brain [29] = assay: Drug level in rat brain assessed generation of polar radiometabolites as at 74.6 uCi, iv after 30 mins; type: ADME, organism-based; conditions: in vivo, 0.5 h
Brain [30] = assay: Stability in rat brain assessed as conversion into polar radiometabolites at 10 uCi after 30 mins; type: ADME, tissue-based; conditions: 0.5 h
Summary of the method: (§4)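 Radioligand incubated for 30 min with rat brain homogenate or rat whole blood; conversion to polar species eluting at the solvent front measured by reverse-phase radio-HPLC.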

Brain [31] = assay: Drug level in rat brain assessed as standard uptake value at 74.6 uCi, iv after 30 mins; type: ADME, organism-based; conditions: in vivo, 0.5 h
Plasma [32] = assay: Drug level in rat plasma assessed as standard uptake value at 74.6 uCi, iv after 30 mins; type: ADME, organism-based; conditions: in vivo, 0.5 h
[33] = Stability in rat whole blood assessed as conversion into polar radiometabolites at 10 uCi after 30 mins; type: ADME, tissue-based; conditions: 0.5 h; summary of the method: as §4

Chain of Translocator protein (Rattus norvegicus, UniProt P16257) (P16257 whole entry, looked up): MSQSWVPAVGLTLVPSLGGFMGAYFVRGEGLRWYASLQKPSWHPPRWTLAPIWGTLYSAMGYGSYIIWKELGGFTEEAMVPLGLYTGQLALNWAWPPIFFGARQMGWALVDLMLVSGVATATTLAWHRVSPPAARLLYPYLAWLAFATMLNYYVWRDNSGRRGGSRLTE

With `COc1ccc(OC)c(CN(C(=O)CF)c2ccccc2Oc2ccccc2)c1` the Ki [1] was 318 pM, the Ki (Translocator protein [2]) was 180 pM and the logD [3] was 4.05. It also gave a Ki (Translocator protein [4]) of 997 pM.
For `COc1ccc(OC)c(CN(C(=O)C[18F])c2ccccc2Oc2ccccc2)c1`, the remaining at 1 h [5] was over 99.2%, the remaining at 0.181667 h [6] was 37.6% and the Drug uptake (Plasma [7]) was 14.2%. The recovery at 1 h [8] was 93.2%, the remaining at 95 min [9] was 39.2% and the Fu (Plasma [10]) was 0.7%. The Activity (Brain [11]) was 350%, the remaining at 0.121667 h [12] was 44.6% and the Stability (Brain [13]) was 81.8%. It also gave a remaining at 0.5 h [14] of 85.1%, a recovery at 1 h [15] of 80.3% and a remaining at 0.75 h [16] of 97.2%. The remaining at 1.57167 h [17] was 5.7%, the Drug uptake [18] was 0.2% and the remaining at 0.5 h [19] was 92.7%. For the same molecule, the Drug uptake (Plasma [20]) was 6.6%, the Stability (Plasma [21]) was 93% and the remaining at 0.75 h [22] was 95.5%. The remaining at 1 h [23] was 32.6%, the Stability [24] was “Stable” and the Drug uptake (Blood [25]) was 93.4%. For the same molecule, the recovery at 1 h [26] was 91%.
Molecule `O=C(C[18F])Nc1ccccc1Oc1ccccc1` has an Activity (Plasma [27]) of over 99%, a Drug uptake (Blood [28]) of 196% and an Activity (Brain [29]) of over 99%. For the same molecule, the Stability (Brain [30]) was over 99.9%, the Drug uptake (Brain [31]) was 120% and the Drug uptake (Plasma [32]) was 226%. It also gave a Stability [33] of over 99.9%.
`COc1ccc(OC)c(CN(C(C)=O)c2cc(F)ccc2Oc2ccccc2)c1` showed a Ki (Translocator protein [2]) of 72.6 pM and a Ki (Translocator protein [4]) of 242 pM.
